Source: ChEMBL document CHEMBL2086327, “A click chemistry approach to pleuromutilin derivatives, part 2: conjugates with acyclic nucleosides and their ribosomal binding and antibacterial activity” (2012)
In brackets after ≈: the same amount, converted by molar mass.

Assays:
Nucleic Acid [1] = test: Binding affinity to Escherichia coli 23S rRNA U2506 assessed as degree of protection against CMCT at 50 uM by Chemical footprinting analysis relative to control; assay type: nucleic-acid assay
Summary of the method: (§1)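 Ribosomes came from E. coli MRE600 grown in LB, lysed and purified on sucrose gradients. They were incubated with drug at 5 or 50 μM and then modified with CMCT. Read-out was primer extension with a Cy5-labeled primer, gel electrophoresis and laser scanning. Band intensity with drug is given relative to no-drug control, after subtracting background from unmodified samples (1.00 = no protection, 0 = full protection). Values are means of at least two experiments.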

Nucleic Acid [2] = test: Binding affinity to Escherichia coli 23S rRNA U2585 assessed as degree of protection against CMCT at 5 uM by Chemical footprinting analysis relative to control; assay type: nucleic-acid assay; summary of the method: as §1
Bacillus subtilis = test: Antibacterial activity against Bacillus subtilis 168 after 12 hrs by microtitre plate reader; assay type: functional; conditions: Bacillus subtilis, 168, 12 h
Summary of the method: (§2)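 Microtiter broth dilution. Media: E. coli AS19 in LB; B. subtilis 168 in 25% BHI/75% LB/0.05% Tween; L. innocua in 50% BHI/50% LB. Overnight cultures started from single colonies were diluted to OD450 0.01 and mixed 1:1 with 2-fold drug dilutions (0.125–32 μg/mL). Growth was read as OD450. MIC is the lowest concentration giving complete growth inhibition (E. coli read at 24 h).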

Nucleic Acid [3] = test: Binding affinity to Escherichia coli 23S rRNA U2585 assessed as degree of protection against CMCT at 50 uM by Chemical footprinting analysis relative to control; assay type: nucleic-acid assay; summary of the method: as §1
Listeria innocua = test: Antibacterial activity against Listeria innocua after 24 hrs by microtitre plate reader; assay type: functional; summary of the method: as §2
Escherichia coli = test: Antibacterial activity against Escherichia coli AS19 after 24 hrs by microtitre plate reader; assay type: functional; conditions: AS19, 24 h; summary of the method: as §2
Nucleic Acid [4] = test: Binding affinity to Escherichia coli 23S rRNA U2506 assessed as degree of protection against CMCT at 5 uM by Chemical footprinting analysis relative to control; assay type: nucleic-acid assay; summary of the method: as §1

Ratio (Nucleic Acid [1])	Ratio (Nucleic Acid [2])	MIC (Bacillus subtilis)	Ratio (Nucleic Acid [3])	MIC (Listeria innocua)	MIC (Escherichia coli)	Ratio (Nucleic Acid [4])	Structure (SMILES)
0.03	0.54	> 32 µg/mL	0.5	> 32 µg/mL	0.5 µg/mL (≈ 1.01 µM)	0.07	C=C[C@]1(C)C[C@@H](OC(=O)CSCCN(CC)CC)[C@]2(C)[C@H](C)CC[C@]3(CCC(=O)[C@H]32)[C@@H](C)[C@@H]1O [TIAMULIN]
0.08	0.4	> 32 µg/mL	0.22	> 32 µg/mL	> 32 µg/mL	0.18	C=C[C@]1(C)C[C@@H](OC(=O)Cn2cc(-c3ccc(-n4cnc5c(N)ncnc54)cc3)nn2)[C@]2(C)[C@H](C)CC[C@]3(CCC(=O)[C@H]32)[C@@H](C)[C@@H]1O
0.08	0.89	32 µg/mL (≈ 84.5 µM)	0.8	> 32 µg/mL	1 µg/mL (≈ 2.64 µM)	0.28	C=C[C@]1(C)C[C@@H](OC(=O)CO)[C@]2(C)[C@H](C)CC[C@]3(CCC(=O)[C@@H]32)[C@@H](C)[C@@H]1O [PLEUROMUTILIN]
0.06	0.37	> 32 µg/mL	0.22	> 32 µg/mL	> 32 µg/mL	0.21	C=C[C@]1(C)C[C@@H](OC(=O)Cn2cc(COCn3cnc4c(N)ncnc43)nn2)[C@]2(C)[C@H](C)CC[C@]3(CCC(=O)[C@H]32)[C@@H](C)[C@@H]1O
0.06	0.39	> 32 µg/mL	0.21	> 32 µg/mL	≥ 32 µg/mL	0.18	C=C[C@]1(C)C[C@@H](OC(=O)Cn2cc(/C=C/Cn3cc(C)c(=O)[nH]c3=O)nn2)[C@]2(C)[C@H](C)CC[C@]3(CCC(=O)[C@H]32)[C@@H](C)[C@@H]1O
0.08	0.43	> 32 µg/mL	0.24	> 32 µg/mL	≥ 32 µg/mL	0.28	C=C[C@]1(C)C[C@@H](OC(=O)Cn2cc(COCCn3cc(C)c(=O)[nH]c3=O)nn2)[C@]2(C)[C@H](C)CC[C@]3(CCC(=O)[C@H]32)[C@@H](C)[C@@H]1O

Second part, the compound before the results:

Structure (SMILES)	Ratio (Nucleic Acid [1])	Ratio (Nucleic Acid [2])	MIC (Bacillus subtilis)	Ratio (Nucleic Acid [3])	MIC (Listeria innocua)	MIC (Escherichia coli)	Ratio (Nucleic Acid [4])
C=C[C@]1(C)C[C@@H](OC(=O)Cn2cc(COCn3cc(C)c(=O)[nH]c3=O)nn2)[C@]2(C)[C@H](C)CC[C@]3(CCC(=O)[C@H]32)[C@@H](C)[C@@H]1O	0.07	0.37	> 32 µg/mL	0.22	> 32 µg/mL	> 32 µg/mL	0.23
C=C[C@]1(C)C[C@@H](OC(=O)Cn2cc(COCc3ccccc3)nn2)[C@]2(C)[C@H](C)CC[C@]3(CCC(=O)[C@H]32)[C@@H](C)[C@@H]1O	0.08	0.5	> 32 µg/mL	0.41	> 32 µg/mL	> 32 µg/mL	0.3
C=C[C@]1(C)C[C@@H](OC(=O)Cn2cc(-c3cccc(-n4cnc5c(N)ncnc54)c3)nn2)[C@]2(C)[C@H](C)CC[C@]3(CCC(=O)[C@H]32)[C@@H](C)[C@@H]1O	0.06	0.1	8 µg/mL (≈ 12.5 µM)	0.07	> 32 µg/mL	1 µg/mL (≈ 1.57 µM)	0.06
C=C[C@]1(C)C[C@@H](OC(=O)CSC(C)(C)CNC(=O)[C@H](N)C(C)C)[C@]2(C)[C@H](C)CC[C@]3(CCC(=O)[C@H]32)[C@@H](C)[C@@H]1O [VALNEMULIN]	0.04	0.15	2 µg/mL (≈ 3.54 µM)	0.16	1 µg/mL (≈ 1.77 µM)	< 0.125 µg/mL	0.05
C=C[C@]1(C)C[C@@H](OC(=O)Cn2nncc2CCCn2cnc3c(N)ncnc32)[C@]2(C)[C@H](C)CC[C@]3(CCC(=O)[C@H]32)[C@@H](C)[C@@H]1O	0.04	0.19	> 32 µg/mL	0.16	> 32 µg/mL	16 µg/mL (≈ 26.5 µM)	0.09
C=C[C@]1(C)C[C@@H](OC(=O)Cn2cc(/C=C/Cn3cnc4c(N)ncnc43)nn2)[C@]2(C)[C@H](C)CC[C@]3(CCC(=O)[C@H]32)[C@@H](C)[C@@H]1O	0.05	0.29	16 µg/mL (≈ 26.5 µM)	0.16	> 32 µg/mL	8 µg/mL (≈ 13.3 µM)	0.1
C=C[C@]1(C)C[C@@H](OC(=O)Cn2cc(C[C@@H]3[C@H](O)[C@@H](CO)O[C@H]3n3ccc(=O)[nH]c3=O)nn2)[C@]2(C)[C@H](C)CC[C@]3(CCC(=O)[C@H]32)[C@@H](C)[C@@H]1O	0.09	0.46	> 32 µg/mL	0.26	> 32 µg/mL	> 32 µg/mL	0.31
C=C[C@]1(C)C[C@@H](OC(=O)Cn2ccnn2)[C@]2(C)[C@H](C)CC[C@]3(CCC(=O)[C@H]32)[C@@H](C)[C@@H]1O	0.18	0.66	> 32 µg/mL	0.42	> 32 µg/mL	16 µg/mL (≈ 37.2 µM)	0.48
C=C[C@]1(C)C[C@@H](OC(=O)Cn2cc(CCCn3cnc4c(N)ncnc43)nn2)[C@]2(C)[C@H](C)CC[C@]3(CCC(=O)[C@H]32)[C@@H](C)[C@@H]1O	0.05	0.23	> 32 µg/mL	0.17	> 32 µg/mL	8 µg/mL (≈ 13.2 µM)	0.13
